Results as given in ChEMBL document CHEMBL3792365, “Dioxol and dihydrodioxin analogs of 2- and 3-phenylacetonitriles as potent anti-cancer agents with nanomolar activity against a variety of human cancer cells” (2016).

Key:
Assay type in all cases: functional
[1] = test system: A498; assay: Growth inhibition of human A498 cells after 48 hrs by sulforhodamine B assay; conditions: A498, 48 h
Outline: (§1)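 Five-dose testing against a 60-line human tumor cell panel. GI50 is the drug concentration giving a 50% reduction in net protein increase relative to untreated control cells.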

[2] = test system: SR; assay: Growth inhibition of human SR cells at 10 uM after 48 hrs by sulforhodamine B assay; conditions: values are per cent of control
[3] = test system: NCI-H226; assay: Growth inhibition of human NCI-H226 cells at 10 uM after 48 hrs by sulforhodamine B assay; conditions: NCI-H226, 48 h, values are per cent of control
[4] = Growth inhibition of human HOP92 cells at 10 uM after 48 hrs by sulforhodamine B assay; conditions: HOP-92, 48 h, values are per cent of control
[5] = test system: SR; assay: Growth inhibition of human SR cells after 48 hrs by sulforhodamine B assay
Outline: (§2)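 Five-dose concentration series run across a panel of 60 human tumour cell lines. GI50 is taken as the drug concentration giving a 50% reduction in net protein increase relative to untreated control cells.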

[6] = test system: HT-29; assay: Growth inhibition of human HT-29 cells at 10 uM after 48 hrs by sulforhodamine B assay; conditions: HT-29, 48 h, values are per cent of control
[7] = Growth inhibition of human SF268 cells after 48 hrs by sulforhodamine B assay; conditions: SF-268, 48 h; outline: as §2
[8] = Growth inhibition of human HL-60(TB) cells after 48 hrs by sulforhodamine B assay; conditions: HL-60, 48 h
Outline: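 Five-dose study across the 60-cell human tumour panel. GI50 is the drug concentration giving a 50% reduction in net protein increase relative to control cells.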

[9] = Growth inhibition of human HCT15 cells after 48 hrs by sulforhodamine B assay; conditions: HCT-15, 48 h; outline: as §1
[10] = test system: SK-MEL-28; assay: Growth inhibition of human SK-MEL-28 cells after 48 hrs by sulforhodamine B assay; conditions: SK-MEL-28, 48 h; outline: as §2
[11] = Growth inhibition of human HOP92 cells after 48 hrs by sulforhodamine B assay; conditions: HOP-92, 48 h; outline: as §1
[12] = Growth inhibition of human SF295 cells at 10 uM after 48 hrs by sulforhodamine B assay; conditions: SF-295, 48 h, values are per cent of control
[13] = Growth inhibition of human PC3 cells at 10 uM after 48 hrs by sulforhodamine B assay; conditions: PC-3, 48 h, values are per cent of control
[14] = Growth inhibition of human Caki1 cells after 48 hrs by sulforhodamine B assay; conditions: CAKI-1, 48 h; outline: as §1
[15] = Growth inhibition of human MOLT4 cells at 10 uM after 48 hrs by sulforhodamine B assay; conditions: MOLT-4, 48 h, values are per cent of control
[16] = test system: 786-0; assay: Growth inhibition of human 786-0 cells at 10 uM after 48 hrs by sulforhodamine B assay; conditions: 786-0, 48 h, values are per cent of control
[17] = Growth inhibition of human OVCAR3 cells after 48 hrs by sulforhodamine B assay; conditions: OVCAR-3, 48 h; outline: as §2
[18] = Growth inhibition of human TK10 cells at 10 uM after 48 hrs by sulforhodamine B assay; conditions: TK-10, 48 h, values are per cent of control
[19] = Growth inhibition of human SW620 cells after 48 hrs by sulforhodamine B assay; conditions: SW-620, 48 h; outline: as §2
[20] = test system: ACHN; assay: Growth inhibition of human ACHN cells after 48 hrs by sulforhodamine B assay; outline: as §1
[21] = test system: MDA-MB-435; assay: Growth inhibition of human MDA-MB-435 cells after 48 hrs by sulforhodamine B assay; conditions: MDA-MB-435, 48 h; outline: as §1
[22] = test system: SK-MEL-2; assay: Growth inhibition of human SK-MEL-2 cells at 10 uM after 48 hrs by sulforhodamine B assay; conditions: SK-MEL-2, 48 h, values are per cent of control
[23] = test system: A549; assay: Growth inhibition of human A549/ATCC cells after 48 hrs by sulforhodamine B assay; conditions: A549, 48 h; outline: as §1
[24] = Growth inhibition of human UACC257 cells at 10 uM after 48 hrs by sulforhodamine B assay; conditions: UACC-257, 48 h, values are per cent of control
[25] = test system: 786-0; assay: Growth inhibition of human 786-0 cells after 48 hrs by sulforhodamine B assay; conditions: 786-0, 48 h; outline: as §1
[26] = test system: MCF7; assay: Growth inhibition of human MCF7 cells at 10 uM after 48 hrs by sulforhodamine B assay; conditions: MCF7, 48 h, values are per cent of control
[27] = Growth inhibition of human RPMI8226 cells at 10 uM after 48 hrs by sulforhodamine B assay; conditions: RPMI-8226, 48 h, values are per cent of control
[28] = test system: Malme-3M; assay: Growth inhibition of human MALME-3M cells at 10 uM after 48 hrs by sulforhodamine B assay; conditions: values are per cent of control
[29] = Growth inhibition of human IGROV1 cells after 48 hrs by sulforhodamine B assay; conditions: IGROV-1, 48 h; outline: as §1
[30] = Growth inhibition of human HL-60(TB) cells at 10 uM after 48 hrs by sulforhodamine B assay; conditions: HL-60, 48 h, values are per cent of control
[31] = test system: SK-MEL-2; assay: Growth inhibition of human SK-MEL-2 cells after 48 hrs by sulforhodamine B assay; conditions: SK-MEL-2, 48 h; outline: as §2
[32] = test system: SK-MEL-5; assay: Growth inhibition of human SK-MEL-5 cells after 48 hrs by sulforhodamine B assay; conditions: SK-MEL-5, 48 h; outline: as §2
[33] = Growth inhibition of human HOP62 cells after 48 hrs by sulforhodamine B assay; conditions: HOP-62, 48 h; outline: as §1
[34] = test system: NCI-H23; assay: Growth inhibition of human NCI-H23 cells at 10 uM after 48 hrs by sulforhodamine B assay; conditions: NCI-H23, 48 h, values are per cent of control
[35] = test system: M14; assay: Growth inhibition of human M14 cells after 48 hrs by sulforhodamine B assay; conditions: M14, 48 h; outline: as §1
[36] = Growth inhibition of human HCC2998 cells after 48 hrs by sulforhodamine B assay; conditions: HCC 2998, 48 h; outline: as §1
[37] = Growth inhibition of human PC3 cells after 48 hrs by sulforhodamine B assay; conditions: PC-3, 48 h; outline: as §2
[38] = Growth inhibition of human SF539 cells after 48 hrs by sulforhodamine B assay; conditions: SF-539, 48 h; outline: as §2
[39] = test system: CCRF-CEM; assay: Growth inhibition of human CCRF-CEM cells at 10 uM after 48 hrs by sulforhodamine B assay; conditions: values are per cent of control
[40] = Growth inhibition of human SNB75 cells after 48 hrs by sulforhodamine B assay; conditions: SNB-75, 48 h; outline: as §2
[41] = Growth inhibition of human SKOV3 cells at 10 uM after 48 hrs by sulforhodamine B assay; conditions: SK-OV-3, 48 h, values are per cent of control
[42] = test system: CCRF-CEM; assay: Growth inhibition of human CCRF-CEM cells after 48 hrs by sulforhodamine B assay; outline: as §1
[43] = Growth inhibition of human OVCAR3 cells at 10 uM after 48 hrs by sulforhodamine B assay; conditions: OVCAR-3, 48 h, values are per cent of control
[44] = Growth inhibition of human LOXIMVI cells after 48 hrs by sulforhodamine B assay; conditions: LOX IMVI; outline: as §1

COc1ccc(/C(C#N)=C/c2ccc3c(c2)OCCO3)cc1
GI50 [1]: > 100 µM | growth, % of control at 10 µM [2]: -1.3% | growth, % of control at 10 µM [3]: 81.2% | growth, % of control at 10 µM [4]: 89% | GI50 [5]: 2.76 µM | growth, % of control at 10 µM [6]: 21.8% | GI50 [7]: > 100 µM | GI50 [8]: > 100 µM | GI50 [9]: 2.1 µM | GI50 [10]: > 100 µM | GI50 [11]: > 100 µM | growth, % of control at 10 µM [12]: 66.7% | growth, % of control at 10 µM [13]: 70.9% | GI50 [14]: > 100 µM | growth, % of control at 10 µM [15]: 32.2% | growth, % of control at 10 µM [16]: 80.2% | GI50 [17]: 37.1 µM | growth, % of control at 10 µM [18]: 65.2% | GI50 [19]: 3.93 µM | GI50 [20]: > 100 µM | GI50 [21]: 0.51 µM | growth, % of control at 10 µM [22]: 36% | GI50 [23]: 21.7 µM | growth, % of control at 10 µM [24]: 76.7% | GI50 [25]: 35.8 µM | growth, % of control at 10 µM [26]: 24.4% | growth, % of control at 10 µM [27]: 80.8% | growth, % of control at 10 µM [28]: 64.6% | GI50 [29]: > 100 µM | growth, % of control at 10 µM [30]: 38% | GI50 [31]: 36.8 µM | GI50 [32]: 3.54 µM | GI50 [33]: > 100 µM | growth, % of control at 10 µM [34]: 78.3% | GI50 [35]: 3.87 µM | GI50 [36]: 7.78 µM | GI50 [37]: > 100 µM | GI50 [38]: 73.1 µM | growth, % of control at 10 µM [39]: 58.7% | GI50 [40]: 21.9 µM | growth, % of control at 10 µM [41]: 81% | GI50 [42]: > 100 µM

N#C/C(=C\c1cccc2ccccc12)c1ccc2c(c1)OCO2
GI50 [1]: 1.17 µM | growth, % of control at 10 µM [2]: 23.8% | growth, % of control at 10 µM [3]: 83% | GI50 [5]: 1.6 µM | growth, % of control at 10 µM [43]: 46.8% | growth, % of control at 10 µM [6]: 23.5% | GI50 [7]: 8.99 µM | GI50 [8]: 3.5 µM | GI50 [9]: 1.77 µM | GI50 [10]: 5.84 µM | GI50 [11]: 4.55 µM | growth, % of control at 10 µM [12]: 68.2% | growth, % of control at 10 µM [13]: 80.1% | GI50 [14]: 4.18 µM | growth, % of control at 10 µM [16]: 77.1% | GI50 [17]: 4.18 µM | growth, % of control at 10 µM [18]: 78.2% | GI50 [19]: 3.72 µM | GI50 [20]: 4.52 µM | GI50 [21]: 0.43 µM | growth, % of control at 10 µM [22]: 59.8% | GI50 [23]: 5 µM | growth, % of control at 10 µM [24]: 103% | GI50 [25]: 5.62 µM | growth, % of control at 10 µM [26]: 26.1% | growth, % of control at 10 µM [27]: 77% | growth, % of control at 10 µM [28]: 73.3% | GI50 [29]: 5.95 µM | GI50 [31]: 3.18 µM | GI50 [32]: 3.2 µM | GI50 [33]: 3.77 µM | growth, % of control at 10 µM [34]: 77.7% | GI50 [35]: 3.13 µM | GI50 [36]: 11 µM | GI50 [44]: 4.22 µM | GI50 [37]: 5.52 µM | GI50 [38]: 2.71 µM | growth, % of control at 10 µM [39]: 52.3% | GI50 [40]: 2.45 µM | growth, % of control at 10 µM [41]: 61.9% | GI50 [42]: 3.65 µM

COc1ccc(/C=C(\C#N)c2ccc3c(c2)OCO3)c2ccccc12
GI50 [1]: 0.41 µM | growth, % of control at 10 µM [2]: 18.4% | growth, % of control at 10 µM [3]: 38.5% | GI50 [5]: 5.44 µM | growth, % of control at 10 µM [43]: -21.2% | growth, % of control at 10 µM [6]: 10% | GI50 [7]: 9.34 µM | GI50 [8]: 1.57 µM | GI50 [9]: 0.75 µM | GI50 [10]: 4.52 µM | GI50 [11]: 12 µM | growth, % of control at 10 µM [12]: 5.6% | growth, % of control at 10 µM [13]: 36.1% | GI50 [14]: 2.06 µM | growth, % of control at 10 µM [15]: 26.8% | growth, % of control at 10 µM [16]: 40.2% | GI50 [17]: 3.04 µM | growth, % of control at 10 µM [18]: 43.8% | GI50 [19]: 0.72 µM | GI50 [20]: 4.24 µM | GI50 [21]: 0.31 µM | growth, % of control at 10 µM [22]: 13.1% | GI50 [23]: 2.65 µM | growth, % of control at 10 µM [24]: 41% | GI50 [25]: 4.38 µM | growth, % of control at 10 µM [26]: 12.1% | growth, % of control at 10 µM [27]: 5.3% | growth, % of control at 10 µM [28]: 37.9% | GI50 [29]: 4.07 µM | growth, % of control at 10 µM [30]: 7.8% | GI50 [31]: 2.9 µM | GI50 [32]: 1.52 µM | GI50 [33]: 2.14 µM | growth, % of control at 10 µM [34]: 49.9% | GI50 [35]: 1.68 µM | GI50 [36]: 5.42 µM | GI50 [44]: 3.96 µM | GI50 [37]: 3.04 µM | GI50 [38]: 1.58 µM | growth, % of control at 10 µM [39]: 21.6% | GI50 [40]: 1.14 µM | growth, % of control at 10 µM [41]: 26.9% | GI50 [42]: 1.91 µM
